Calls of active or inactive are those of the source.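 The calls were made as follows: active = compounds cutting cell ATP signal whose AC50 is at most twice their top valid dose; inconclusive = flat curve with 30 to 70% signal loss, or poor fit; inactive = the rest.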

The subject of this assay is MALME3 melanoma viability, CellTiter-Glo ATP luminescence, 24 h. Description: cytotoxicity in MALME3 melanoma cells – cell-based, CellTiter-Glo luminescence, dry powder, set 3, orthogonal assay for MITF inhibitor project, dose response (AID 624362). In a few lines:
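Assay system: MALME3 melanoma cell line; Amount: 3000 cells/well; Medium: phenol-red-free IMDM supplemented with 10% FBS; Compound: multi-dose series, pinned; Timing: compound exposure at 37 °C, cells plated one day earlier; Technique: CellTiter-Glo ATP luminescence; Evaluation: cell viability inferred from cellular ATP level; Controls: parthenolide at 27 µM as positive control.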
On the technique in general: Cellular ATP, detected with luciferase, serves as a proxy for viable cell number.
As usually defined, the AC50 is the concentration giving half of the maximal activity seen. In the case of `O=C1C=C(NS(=O)(=O)c2ccccc2)C(=O)c2ccccc21`, the half-maximal activity concentration (AC50) was 11.6 µM. Under `NC1=C(NS(=O)(=O)c2cccs2)C(=O)c2ccccc2C1=O` stands 16.8 µM; under `COC1=C(NS(=O)(=O)c2ccc(Br)cc2)C(=O)c2ccccc2C1=O`, 14.7 µM.

As for `O=C1C=C(Nc2ccccc2)C(=O)c2ccccc21`, the AC50 was 2.89 µM. The figure for `COC1=C(Nc2ccccc2)C(=O)c2ccccc2C1=O` is 7.46 µM. Under `O=C1C(NS(=O)(=O)c2ccccc2)=C(c2ccccc2)C(=O)c2ccccc21` stands > 70 µM (inactive); under `O=C1C=C(NS(=O)(=O)c2ccc(Br)cc2)C(=O)c2ccccc21`, 14.3 µM; under `NC1=C(NS(=O)(=O)c2ccc(Br)s2)C(=O)c2ccccc2C1=O`, > 70 µM (inactive). The figure for `O=C1C=C(NS(=O)(=O)c2cccs2)C(=O)c2ccccc21` is 15.3 µM; for `O=C1C(Nc2ccccc2)=C(c2ccccc2)C(=O)c2ccccc21` it is 36 µM; for `NC1=C(NS(=O)(=O)c2ccccc2)C(=O)c2ccccc2C1=O` it is 15 µM. As to `COC1=C(NS(=O)(=O)c2cccs2)C(=O)c2ccccc2C1=O`, the AC50 is 23.4 µM.

The values above are taken from PubChem BioAssay AID624362 (Broad Institute, 2012).
